# Apaf1 inhib: inhibitors of human Apaf-1 apoptosome, primary screen, biochemical, DEVD-Rh110 fluorescence, uHTS. reconstituted apoptosome caspase-3 activity. inhibition, % at 20 µM. 0.71% of 330,000 active. AID 489030, 2010; active = inhibition of at least 40% at 20 µM
#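 System: Apoptosome proteins | Medium: Hepes pH 7.5 with detergent and BSA | Also added: Cytochrome c trigger plus (Z-DEVD)2-Rh110 caspase-3 substrate | Incubation: 30 min compound preincubation, 50 min activation, room temperature | Detection: Rhodamine 110 fluorescence at Ex 480/Em 540 nm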
# PP1 counter: PP1-alpha phosphatase inhibitors, primary screen, counter-screen for PP5 inhibitor project, biochemical, fluorescence, OMFP substrate, single point; inhibition, % at 6.7 µM; 0.9% of 320,000 active; Serine/threonine-protein phosphatase PP1-alpha catalytic subunit (Homo sapiens), P62136; AID 2235, 2010; purified PP1alpha;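 active = inhibition above the mean inhibition of all tested compounds plus 3 SD, computed separately for each screening campaign, cut at about 15% in these data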
# TDP2 inh: human TDP2 enzyme inhibitors, primary screen, biochemical, epi absorbance, recombinant enzyme. Tyrosyl-DNA phosphodiesterase 2 (Homo sapiens), O95551. T5PNP hydrolysis, p-nitrophenol absorbance 415 nm. inhibition, % at 12.8 µM. 0.34% of 370,000 active. AID 720702, 2013;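 active = inhibition above the mean of all tested compounds plus 3 SD, set per campaign, cut at about 25% in these data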
#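 test system = human TDP2 enzyme | input = TDP2 enzyme at 120 nM final | medium = 50 mM Tris-HCl pH 7.5 with Mg2+, KCl, DTT, BSA | also added = T5PNP substrate, 5 mM | times = 2 h at 37 °C | technique = epi absorbance | benchmarks = high control without enzyme, low control DMSO plus TDP2 | replication = each compound tested once, singlicate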
# PP5 primary: PP5 phosphatase inhibitors, primary screen, biochemical, fluorescence; Serine/threonine-protein phosphatase 5 (Homo sapiens), P53041; purified PP5c, OMFP substrate fluorescence; inhibition, % at 6.7 µM; 0.18% of 320,000 active; AID 1987, 2009;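 active = inhibition above the campaign's mean inhibition across all tested compounds plus 3 SD, cut at about 9.5% in these data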
# Target sequence (P53041 whole entry, looked up): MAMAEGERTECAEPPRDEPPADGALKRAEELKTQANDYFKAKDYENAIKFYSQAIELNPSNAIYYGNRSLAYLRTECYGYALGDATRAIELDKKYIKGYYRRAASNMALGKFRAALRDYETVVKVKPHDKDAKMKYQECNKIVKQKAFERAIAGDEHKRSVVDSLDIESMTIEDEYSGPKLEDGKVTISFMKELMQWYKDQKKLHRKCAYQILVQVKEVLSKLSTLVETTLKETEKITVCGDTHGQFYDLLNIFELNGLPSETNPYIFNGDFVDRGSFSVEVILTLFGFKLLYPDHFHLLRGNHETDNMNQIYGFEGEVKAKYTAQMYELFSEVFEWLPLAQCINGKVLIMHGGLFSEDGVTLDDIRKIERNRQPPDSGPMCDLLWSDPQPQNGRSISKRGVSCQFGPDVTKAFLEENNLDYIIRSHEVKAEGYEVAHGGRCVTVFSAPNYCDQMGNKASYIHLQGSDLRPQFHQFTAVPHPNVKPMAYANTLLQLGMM
# GSTO1 inh: inhibitors of recombinant GSTO1, primary screen, counter-screen for RBBP9 inhibitor project, biochemical, fluorescence polarization; 1.1% of 300,000 active; AID 1974, 2009; Glutathione S-transferase omega-1 (Homo sapiens), P78417; inhibition, % at 5.96 µM; activity-based probe fluorescence polarization;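 active = inhibition above the campaign mean inhibition plus 3 SD, cut at about 35% in these data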
# PP1 inh confirm: PP1 phosphatase inhibitors, confirmation, biochemical, fluorescence, OMFP substrate, triplicate. 52% of 1,900 active. inhibition, % at 6.7 µM. purified PP1alpha. shares compounds with PP1 counter;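 active = mean PP1 inhibition above a set limit taken from the earlier primary screen, cut at about 15% in these data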
# PP5 counter: PP5 phosphatase inhibition by PP1 hits, confirmation, counter-screen for PP1 inhibitor project, biochemical, fluorescence, triplicate | shares compounds with PP1 counter | purified PP5c, OMFP fluorescence | inhibition, % at 6.7 µM | 4% of 1,900 active;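 active = mean PP5 inhibition over triplicate wells above about 9.5% taken from the earlier PP1 screen, limit read from the data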
# Numbers stand for hits; i = inactive; nt = not tested or not shown. Only some compounds are listed: those with a hit (about 2.1% of all), similar ones and a draw of the others.
SMILES,Apaf1 inhib,PP1 counter,TDP2 inh,PP5 primary,GSTO1 inh,PP1 inh confirm,PP5 counter
CCCCCCSc1cccc(-c2nc3cc(C)ccn3c2NC2CCCCC2)c1,i,19,i,i,i,i,i
C#CCNC(=O)C[C@H]1C[C@@]2(C(=O)OC)C(=C[C@H](COCc3ccccc3)O[C@@H]2C)N(CCc2ccc(OC)c(OC)c2)C1=O,nt,nt,i,nt,nt,nt,nt
COC(=O)C1CCN(C(=O)C2CC(=O)N(c3ccc(OC)cc3)C2c2ccc(OC)cc2)CC1 (centres undefined),nt,nt,i,nt,nt,nt,nt
c1ccc(-c2nc(NCc3ccco3)c3ccccc3n2)nc1,i,25.6,i,i,i,23.5,i
Cc1cccc2c1N(CCOc1ccccc1Cl)C(=O)C2=O,i,18.1,i,i,i,i,i
Clc1ccc([C@H]2OC[C@@]3(CNCc4ccc5c(c4)OCO5)CS[C@H](c4ccc(Cl)cc4)N23)cc1,nt,nt,i,nt,nt,nt,nt
O=C(C1CCCN1S(=O)(=O)c1ccccc1[N+](=O)[O-])N1CCc2ccccc2C1 (centres undefined),nt,nt,i,nt,nt,nt,nt
O=S(=O)(Cc1cc(NCc2ccccc2)nc(-c2ccccn2)n1)c1ccccc1,i,39.4,i,i,i,46.3,i
Cc1c(CCOC(=O)C23CC4CC(CC(C)(C4)C2)C3)sc[n+]1CC(=O)c1ccccc1,i,20,i,i,i,i,i
NC(=O)c1nc(-c2ccccc2)c(-c2ccccc2)[nH]c1=O,i,20,i,i,i,16,i
CNC[C@H](Cc1ccccc1)NC[C@@H](Cc1cccc2ccccc12)NCCc1ccc(C)cc1,48,20,i,i,i,i,i
O=C(c1ccc(Cl)c(Cl)c1)N1CCC(=O)N(C(COCc2cccc(Cl)c2)Cc2ccccc2)CC1 (centres undefined),i,20,i,i,i,i,i
O=C(Nc1ccc(NC(=O)c2cccs2)c(Cl)c1)c1ccco1,i,i,i,i,i,nt,nt
COc1ccc(O)c(C(=O)c2cc(SCC(=O)O)c3nc4sc5c(c4c(=O)n3c2)CCCC5)c1,i,29.1,i,i,i,18.6,i
C[C@@H]1CN([C@H](C)CO)C(=O)CCCn2nncc2CO[C@H]1CN(C)C(=O)Nc1ccc2c(c1)OCCO2,nt,nt,i,nt,nt,nt,nt
N#C/C(=C/c1ccc(-c2ccc(S(N)(=O)=O)cc2)o1)C(=O)Nc1ccccc1,i,i,i,i,i,nt,nt
O=C(O)c1cc(-c2ccc(Cl)c(Cl)c2)n(-c2ccccc2)n1,i,58,i,i,i,52,i
Cc1ccc(NC(=O)C2C3CCC(O3)C2C(=O)O)c(Br)c1 (centres undefined),i,67,i,73,i,20,28
CCn1c(SCC(=O)Nc2cc(C)on2)nc2sc3c(c2c1=O)CCCC3,i,23,i,i,i,28,i
COc1cc(NC(=O)CSc2nc(C3CC3)nc3ccccc23)cc(OC)c1,i,19.3,i,i,i,18.1,i
CCN(Cc1ccccc1)S(=O)(=O)c1ccc(C(=O)Nc2nnc(C3CC3)o2)cc1,i,43,i,i,i,34,i
COC(=O)[C@]12C[C@H](CC(=O)NCc3ccc(C)o3)C(=O)N(Cc3ccc(Cl)cc3Cl)C1=C[C@H](C1CCCC1)O[C@@H]2C,nt,nt,i,nt,nt,nt,nt
O=C(CSc1cn(CCNC(=O)c2ccc3ccccc3c2)c2ccccc12)NCc1ccco1,i,17.8,i,i,i,i,i

# Screens deposited in PubChem by several laboratories.
